Experiments:
[1] = target: human dopamine transporter (hDAT) (Homo sapiens, UniProt Q01959); test: Inhibition of APP+ uptake in hDAT-expressing HEK293 cells; assay type: cell-based; conditions: for DAT Selectivity: SERT IC50 value ÷ DAT IC50 value; for IC50: hDAT, inhibition of APP+ (3 μM) uptake
Method in brief: (§1)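 Flp-In T-REx HEK293 lines stably carrying hDAT or hSERT, DsRED-transfected, doxycycline-induced (1μg/mL) for three days. Under perfusion in pH 7.3 HEPES-glucose buffer: 10 s buffer, 40 s compound, 30 s APP⁺ (3 μM hDAT; 5 μM hSERT) plus compound. Imaging at ex 460/em 535/50 nm. End-point fluorescence averaged over 30–60 cells per well, one concentration per well, normalised to compound-free wells (≥4 wells/concentration). Dose-response inhibition fit gives IC50.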

[2] = target: human serotonin transporter (hSERT) (Homo sapiens, UniProt P31645); test: Inhibition of APP+ uptake in hSERT-expressing HEK293 cells; assay type: cell-based; conditions: inhibition of APP+ (5 μM) uptake
human serotonin transporter (hSERT), sequence (P31645 whole entry): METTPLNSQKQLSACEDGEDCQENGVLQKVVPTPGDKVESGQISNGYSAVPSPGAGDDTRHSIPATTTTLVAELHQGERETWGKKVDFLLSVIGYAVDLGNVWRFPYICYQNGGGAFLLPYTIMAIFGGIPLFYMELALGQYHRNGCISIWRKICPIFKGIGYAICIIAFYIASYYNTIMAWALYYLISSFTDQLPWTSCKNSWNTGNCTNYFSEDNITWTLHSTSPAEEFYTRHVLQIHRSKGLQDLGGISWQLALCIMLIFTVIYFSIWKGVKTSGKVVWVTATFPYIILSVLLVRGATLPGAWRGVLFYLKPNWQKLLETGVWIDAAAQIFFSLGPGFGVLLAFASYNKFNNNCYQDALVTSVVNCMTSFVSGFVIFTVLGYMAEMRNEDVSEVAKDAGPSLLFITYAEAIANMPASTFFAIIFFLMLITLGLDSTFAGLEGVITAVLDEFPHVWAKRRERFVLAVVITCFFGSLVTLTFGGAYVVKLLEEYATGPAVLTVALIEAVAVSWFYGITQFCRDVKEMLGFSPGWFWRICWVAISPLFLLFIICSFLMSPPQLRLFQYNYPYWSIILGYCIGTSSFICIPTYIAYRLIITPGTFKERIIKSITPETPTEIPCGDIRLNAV
Method in brief: as §1

DAT [3] = conditions: binding at DAT; cited from earlier work
DAT [4] = conditions: cited from earlier work; for EC50: DAT releasing agent

human dopamine transporter (hDAT), sequence (Q01959 whole entry, the tested form may be a part): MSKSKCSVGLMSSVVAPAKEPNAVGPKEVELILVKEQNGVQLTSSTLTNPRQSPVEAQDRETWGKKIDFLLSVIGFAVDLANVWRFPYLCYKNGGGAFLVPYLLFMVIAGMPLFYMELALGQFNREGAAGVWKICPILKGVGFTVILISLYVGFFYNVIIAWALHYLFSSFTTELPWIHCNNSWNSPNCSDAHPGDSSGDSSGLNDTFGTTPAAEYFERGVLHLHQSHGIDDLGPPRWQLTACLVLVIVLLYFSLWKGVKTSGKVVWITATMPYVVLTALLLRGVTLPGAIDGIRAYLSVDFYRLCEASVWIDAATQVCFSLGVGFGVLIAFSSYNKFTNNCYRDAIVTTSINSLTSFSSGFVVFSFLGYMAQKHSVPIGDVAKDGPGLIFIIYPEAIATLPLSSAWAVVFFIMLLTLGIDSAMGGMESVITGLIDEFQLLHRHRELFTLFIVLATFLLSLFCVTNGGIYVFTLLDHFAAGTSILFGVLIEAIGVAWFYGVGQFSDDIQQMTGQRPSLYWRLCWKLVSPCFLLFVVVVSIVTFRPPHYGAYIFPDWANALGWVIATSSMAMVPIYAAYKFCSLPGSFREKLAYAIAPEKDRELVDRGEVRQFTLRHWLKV

| SMILES | DAT Selectivity [1] | IC50 [1] | IC50 [2] | also measured |
| --- | --- | --- | --- | --- |
| CCCCC(C(=O)c1ccccc1)N1CCCC1 (stereo not drawn) [α-PHP (1), 1-phenyl-2-(pyrrolidin-1-yl)hexanone] | >300 fold | 97 nM | > 30000 nM | – |
| CCCCC(C(=O)c1ccc(C(F)(F)F)cc1)N1CCCC1.Cl (stereo not drawn) [4-CF3 α-PHP (9), 1-(4-Trifluoromethylphenyl)-2-pyrrolidin-1-yl)hexanone Hydrochloride] | – | 7500 nM | 5790 nM | – |
| CCCC(C(=O)c1ccc(C(F)(F)F)cc1)N1CCCC1 (centres unmarked) [4-CF3 analogue of 2] | – | – | – | fold lower affinity at DAT than 2 (DAT [3]): > 300 fold |
| CCCCC(C(=O)c1ccc(Cl)cc1)N1CCCC1.Cl (stereo not drawn) [4-Cl α-PHP (7), 1-(4-Chlorophenyl)-2-(pyrrolidin-1-yl)hexanone Hydrochloride] | 55 fold | 184 nM | 10100 nM | – |
| CCCCC(C(=O)c1ccc(C(F)(F)F)cc1)N1CCCC1.Cl (stereo not drawn) [4-CF3 α-PHP (9)] | 0.8 fold | – | – | – |
| CCCCC(C(=O)c1ccc(C)cc1)N1CCCC1.Cl (stereo not drawn) [4-CH3 α-PHP (4), 1-(4-Methylphenyl)-2-pyrrolidin-1-yl)hexanone Hydrochloride] | – | 124 nM | 10200 nM | – |
| CCCCC(C(=O)c1ccc(C)cc1)N1CCCC1.Cl (stereo not drawn) [4-CH3 α-PHP (4)] | 83 fold | – | – | – |
| CCCCC(C(=O)c1ccc(CC)cc1)N1CCCC1.Cl (stereo not drawn) [4-CH2CH3 α-PHP (6), 1-(4-Ethylphenyl)-2-(pyrrolidin-1-yl)hexanone Hydrochloride] | 40 fold | 247 nM | 9830 nM | – |
| CCCCC(C(=O)c1ccc(OC)cc1)N1CCCC1.Cl (stereo not drawn) [4-OCH3 α-PHP (5), 1-(4-Methoxyphenyl)-2-(pyrrolidin-1-yl)hexanone Hydrochloride] | 200 fold | 75 nM | 15200 nM | – |
| CNC(C)C(=O)c1ccccc1 (centres unmarked) [Compound 10, methcathinone] | – | – | – | EC50 (DAT [4]): 13.5 nM |
| CNC(C)C(=O)c1ccc(OC)cc1 (centres unmarked) [4-OCH3 10] | – | – | – | fold lower potency as a releasing agent than its parent, 10 (DAT [4]; DAT release): 40 fold; SERT versus DAT selectivity (DAT [4]; releasing agent): 4 fold |
| CNC(C)C(=O)c1ccc(C(F)(F)F)cc1 (centres unmarked) [4-CF3 10, 4-CF3 methcathinone] | – | – | – | EC50 (DAT [4]): 2710 nM |
| CCCCC(C(=O)c1ccc(Br)cc1)N1CCCC1.Cl (stereo not drawn) [4-Br α-PHP (8), 1-(4-Bromophenyl)-2-(pyrrolidin-1-yl)hexanone Hydrochloride] | 28 fold | 127 nM | 3610 nM | – |

Source: publication PMC10670441 (ACS chemical neuroscience, 2023)
